Measured values published in ChEMBL document CHEMBL1149633, “Protection from endotoxic shock by EVK-203, a novel alkylpolyamine sequestrant of lipopolysaccharide” (Bioorg Med Chem, 2007).
Activity calls are given as the source filed them. The calls are words filed in the database; no cut-off is given here.

Assays:
[1] = Binding affinity to LPS by BODIPY-TR-cadaverine displacement assay
Summary of the method: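 Fluorescence displacement of BODIPY-TR-cadaverine (5 μM) bound to E. coli O111:B4 smooth LPS (50 μg/ml), both in the mixture added to the wells. Compound serially diluted two-fold in 50 mM Tris pH 7.4 […], quadruplicates. Ex 580/em 620 nm at 25 °C. ED50 is the dose that displaces 50% of bound probe, taken from a four-parameter logistic fit.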

[2] = biological target: T1, MAP kinase p38 (Homo sapiens) (UniProt O15264+Q15759+Q16539+P53778); test: Inhibition of p38MAPK phosphorylation in TNF-alpha-induced human whole blood neutrophils; assay type: protein assay
[3] = biological target: T1, MAP kinase p38 (Homo sapiens); test: Inhibition of p38MAPK phosphorylation in LPS-induced human whole blood neutrophils; assay type: tissue-based
Mus musculus [4] = species on record: Mus musculus; test: Prevention of LPS-induced lethality in D-galactosamine-primed CF1 mouse model of lethal endotoxic shock; assay type: functional, organism-based
[5] = biological target: T1, MAP kinase p38 (Homo sapiens); test: Inhibition of TNFalpha induced p38MAPK phosphorylation in human whole blood neutrophils; assay type: tissue-based
HEK293 = test: Inhibition of LPS-induced NF-kappaB induction in HEK293 cells co-transfected with TLR4, CD14 and MD2; assay type: functional, cell-based; settings: Homo sapiens
Summary of the method: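 HEK293 cells stably expressing TLR4, CD14, MD2 and an NF-κB/AP-1-driven secreted alkaline phosphatase reporter. Plated at ~10^5 cells/ml and grown to confluency. Stimulated with 10 ng/ml E. coli O111:B4 LPS plus serially diluted compound, then incubated overnight. seAP in the supernatant was read by chromogen at 620 nm.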

Blood [6] = test: Inhibition of LPS-induced IL8 production in human whole blood; assay type: functional, tissue-based
Summary of the method: (§1)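 EDTA-anticoagulated fresh whole blood from healthy human volunteers, mixed with an equal volume of 20 ng/ml E. coli O111:B4 LPS. Graded compound, diluted in saline, added at the same time. Incubated 4 h. TNF-α, IL-6 and IL-8 were quantified by multiplexed flow-cytometric bead array against recombinant standard curves.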

J774.A1 = test: Inhibition of nitric oxide production in LPS-stimulated mouse J774A.1 cells; assay type: functional, cell-based
Summary of the method: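 J774A.1 cells in RPMI-1640 with 10% FBS and 200 μg/ml L-arginine, 37 °C, 5% CO2. Plated at ~10^5 cells/ml, grown to confluency, then given 10 ng/ml E. coli O111:B4 LPS together with serially diluted compound for 16 h. Nitrite measured with Griess reagent (15 min, RT, dark) at 535 nm against a sodium nitrite standard curve.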

Blood [7] = test: Inhibition of LPS-induced IL6 production in human whole blood; assay type: functional, tissue-based; summary of the method: as §1
Blood [8] = test: Inhibition of LPS-induced TNFalpha production in human whole blood; assay type: functional, tissue-based; summary of the method: as §1
Mus musculus [9] = species on record: Mus musculus; test: Prevention of TNFalpha induced lethality in CF1 mouse; assay type: functional, organism-based
Summary of the method: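 Mice were challenged with 100 ng/animal of recombinant murine TNF-α, and lethality was assessed.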

Mus musculus [10] = test: Inhibition of LPS-induced plasma TNFalpha level in sc dosed mouse pretreated 1 hr before LPS challenge by CBA assay; assay type: functional, organism-based
Summary of the method: (§2)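 Female outbred CF-1 mice (9–11 weeks, 22–28 g), 5 per group. Graded compound or vehicle given s.c. at −1 h, then 200 ng LPS in saline i.p. at 0 h. Terminal cardiac-puncture blood taken under halothane at 1, 2 and 3 h. Plasma cytokines measured by mouse inflammation bead array.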

Mus musculus [11] = test: Toxicity in mouse at 40 mg/kg, sc after 5 days; assay type: organism-based; parameters: dose 40 mg/kg, route subcutaneous; settings: in vivo, 120 h
Summary of the method: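 Female CF-1 mice were given 40 mg/kg s.c. in the lower flank daily for 5 days (200 mg/kg total), in 0.2 ml isotonic saline with human serum albumin at 66 mg/ml. They were monitored for external signs, and nephro- and hepatotoxicity were assessed by clinical chemistry on Day 6.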

Mus musculus [12] = test: Prevention of LPS-induced lethality in D-galactosamine-primed CF1 mouse model of lethal endotoxic shock at 8 mg/kg, sc administered concurrently to LPS administration; assay type: functional, organism-based; parameters: dose 8 mg/kg
Summary of the method: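 D-galactosamine-sensitized female CF-1 mice received 8 mg/kg s.c. at different times before or after i.p. LPS (200 ng/animal, 2× LD100, given at 0 h), including concurrent dosing. Survival recorded.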

Mus musculus [13] = test: Inhibition of LPS-induced plasma IL6 level in sc dosed mouse pretreated 1 hr before LPS challenge by CBA assay; assay type: functional, organism-based; summary of the method: as §2
Mus musculus [14] = test: Inhibition of LPS-induced plasma MCP1 level in sc dosed mouse pretreated 1 hr before LPS challenge by CBA assay; assay type: functional, organism-based; summary of the method: as §2

T1 sequence (P53778 whole entry, looked up, chain 1 of 4): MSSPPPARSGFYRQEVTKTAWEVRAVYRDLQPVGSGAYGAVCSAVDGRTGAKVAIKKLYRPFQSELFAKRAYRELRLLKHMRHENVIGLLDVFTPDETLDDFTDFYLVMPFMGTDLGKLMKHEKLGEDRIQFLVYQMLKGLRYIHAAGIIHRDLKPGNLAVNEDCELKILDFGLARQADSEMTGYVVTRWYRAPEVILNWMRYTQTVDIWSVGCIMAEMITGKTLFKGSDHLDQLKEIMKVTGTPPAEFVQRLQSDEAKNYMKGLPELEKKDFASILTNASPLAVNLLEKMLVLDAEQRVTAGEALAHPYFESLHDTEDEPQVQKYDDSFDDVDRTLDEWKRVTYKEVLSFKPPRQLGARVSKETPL
T1 sequence (Q16539 whole entry, looked up, chain 2 of 4): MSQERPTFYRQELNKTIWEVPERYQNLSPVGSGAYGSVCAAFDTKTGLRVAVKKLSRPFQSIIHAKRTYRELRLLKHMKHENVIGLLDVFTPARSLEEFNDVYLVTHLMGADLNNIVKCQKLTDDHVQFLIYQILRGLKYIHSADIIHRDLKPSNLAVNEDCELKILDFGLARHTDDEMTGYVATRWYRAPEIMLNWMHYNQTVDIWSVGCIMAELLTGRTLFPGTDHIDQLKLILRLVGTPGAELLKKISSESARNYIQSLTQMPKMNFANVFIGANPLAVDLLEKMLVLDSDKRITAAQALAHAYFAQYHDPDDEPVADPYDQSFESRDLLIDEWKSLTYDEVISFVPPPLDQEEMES
T1 sequence (Q15759 whole entry, looked up, chain 3 of 4): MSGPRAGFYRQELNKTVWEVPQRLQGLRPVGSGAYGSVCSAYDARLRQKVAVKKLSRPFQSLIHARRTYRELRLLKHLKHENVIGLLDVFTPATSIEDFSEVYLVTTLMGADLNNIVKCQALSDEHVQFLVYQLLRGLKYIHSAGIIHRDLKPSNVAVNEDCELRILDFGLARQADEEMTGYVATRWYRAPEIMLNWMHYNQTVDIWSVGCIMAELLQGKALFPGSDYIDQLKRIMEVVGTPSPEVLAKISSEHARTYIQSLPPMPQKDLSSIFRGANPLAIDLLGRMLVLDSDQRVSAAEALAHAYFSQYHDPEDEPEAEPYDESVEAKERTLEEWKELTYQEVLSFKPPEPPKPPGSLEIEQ
T1 sequence (O15264 whole entry, looked up, chain 4 of 4): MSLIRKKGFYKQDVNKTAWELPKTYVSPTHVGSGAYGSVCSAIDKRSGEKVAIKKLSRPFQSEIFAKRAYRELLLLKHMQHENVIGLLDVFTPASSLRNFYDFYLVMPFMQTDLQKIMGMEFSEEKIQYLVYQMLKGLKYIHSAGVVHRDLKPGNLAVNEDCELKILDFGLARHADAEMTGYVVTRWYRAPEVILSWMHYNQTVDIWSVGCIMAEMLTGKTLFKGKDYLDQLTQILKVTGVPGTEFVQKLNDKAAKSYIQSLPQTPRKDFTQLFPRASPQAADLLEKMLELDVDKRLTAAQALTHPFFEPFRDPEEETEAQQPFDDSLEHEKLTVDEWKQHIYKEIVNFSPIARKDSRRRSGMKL

POLYMYXIN B [listing 1 of 2 here]
ED50 [1]: 1.22 µM
Activity [2]: inactive
Activity [3]: Dose-dependent effect
Activity (Mus musculus [4]): Active
Activity [5]: inactive

CCCCCCCCCCCCCCCCN(CCCCCCCCCCCCCCCC)CCCNCCCNCCCCNCCCN
IC50 (HEK293): 2.7 µM

POLYMYXIN B [listing 2 of 2 here]
IC50 (Blood [6]): 16.4 µM
IC50 (J774.A1; j774.a1): 1.79 µM
IC50 (Blood [7]): 11 µM
IC50 (Blood [8]): 14.2 µM

CCCCCCCCCCCCCCCC(CCCCCCCCCCCCCCC)NCCCNCCCNCCCCNCCCNCCCNC(CCCCCCCCCCCCCCC)CCCCCCCCCCCCCCC
IC50 (HEK293): 21 µM

CCCCCCCCCCCCCCCC(CCCCCCCCCCCCCCC)NCCCNCCCNCCCCNCCCN
IC50 (HEK293): 2.7 µM

CCCCCCCCCCCCCCC/C=C(/CCCCCCCCCCCCCC)CNCCCNCCCNCCCCNCCCN
ED50 [1]: 3.14 µM
Activity [2]: inactive
IC50 (HEK293): 2.9 µM
IC50 (Blood [6]; Homo sapiens, Blood): 3.08 µM
Activity [3]: Dose-dependent effect
IC50 (J774.A1; Mus musculus, J774.A1): 2.22 µM
Activity (Mus musculus [4]): Active
Activity (Mus musculus [9]): inactive
Activity (Mus musculus [10]): Dose-dependent effect
Activity (Mus musculus [11]): Non-toxic
Activity (Mus musculus [12]): Active
Activity (Mus musculus [13]): Dose-dependent effect
IC50 (Blood [7]; Homo sapiens, Blood): 4 µM
Activity [5]: inactive
IC50 (Blood [8]; Homo sapiens, Blood): 3.85 µM
Activity (Mus musculus [14]): Dose-dependent effect

CCCCCCCCCCCCCCCCC(CCCCCCCCCCCCCC)CNCCCNCCCNCCCCNCCCN (stereo not given)
IC50 (HEK293): 2.6 µM

CCCCCCCCCCCCCCC/C=C(/CCCCCCCCCCCCCC)CNCCCNCCCNCCCCNCCCNCCCNC/C(=C\CCCCCCCCCCCCCCC)CCCCCCCCCCCCCC
IC50 (HEK293): 22 µM
